Measurements collected from several papers.
Lines come from different studies, so protocols differ.
Target: SRSF protein kinase 3 (SRPK3, Homo sapiens, UniProt Q9UPE1)

Structure (SMILES)	observed	action	technique	concentration	quantity	value
CC(C)S(=O)(=O)c1ccc2nccc(Nc3ccc4sc(C5CCCC5)nc4c3)c2c1	enzyme activity	inhibitor		1 µM	activity vs control	110%
C#Cc1cnc(Nc2ccnc(CO)c2)nc1Nc1ccccc1S(C)(=O)=NC#N (centres unmarked)	cell-free assay			1 µM	remaining signal	47%
CN1CCN(C(=O)c2ccc(NC(=O)Nc3ccc(N(C)c4ccnc(Nc5ccc(CS(C)(=O)=O)cc5)n4)cc3)cc2)CC1	binding			1 µM	remaining binding	7.7%
C=CC(=O)N1CCC[C@@H](n2nc(-c3ccc(Oc4ccccc4)cc3)c3c(N)ncnc32)C1	enzyme activity	inhibitor		1 µM	inhibition	16%
CCCCC(=O)Nc1ccc(-c2ccc3ncn(CCC)c(=O)c3c2)cn1	binding		competition with immobilised ligand	0.5 µM	remaining binding	92%
N#Cc1ccc(NC(=O)Nc2ccccc2)cc1	cell-free assay		competition with immobilised ligand	25 µM	inhibition	90.3%
Cc1ccc(NC(=O)c2ccnc(C(F)(F)F)c2)cc1-c1cc(OCCO)nc(N2CCOCC2)c1	binding			1 µM	remaining binding	93%
CC#CC(=O)N1CCC[C@H]1c1nc(-c2ccc(C(=O)Nc3ccccn3)cc2)c2c(N)nccn12	enzyme activity	inhibitor		1 µM	inhibition	0%
